# LMPTP inh – blocks human LMPTP phosphatase; P24666; recombinant LMPTP-A, OMFP fluorogenic substrate, fluorescence intensity; inhibition, % at 20 µM; hit rate 0.22% among 360,000;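 active = compounds that cut the enzyme signal by at least half of the control window in the single-dose screen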;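 note: plate controls were DMSO wells with enzyme plus substrate for no effect and substrate without enzyme for full effect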
# Target sequence (P24666 whole entry, looked up): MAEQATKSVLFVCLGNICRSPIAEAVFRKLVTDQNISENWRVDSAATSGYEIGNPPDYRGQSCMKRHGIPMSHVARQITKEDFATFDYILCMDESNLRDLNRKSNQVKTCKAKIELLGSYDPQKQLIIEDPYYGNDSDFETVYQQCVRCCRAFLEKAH
#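 Assay system: LMPTP-A enzyme. Input: 0.625 nM LMPTP-A final. Probe or stimulus: 400 µM OMFP. Compound dosing: single 20 µM dose. Schedule: 50 min dark incubation at room temperature. Detection: fluorescence intensity of OMFP turnover product. Read-out: percent inhibition versus substrate-only and uninhibited controls. Benchmarks: no-enzyme low control, uninhibited high control.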
# STEP inh – inhibitors of human striatal-enriched phosphatase STEP | P54829 | recombinant STEP, OMFP fluorogenic substrate, fluorescence | inhibition, % at 20 µM | hit rate 0.25% among 360,000 | AID 588621;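 active = inhibition at 20 µM, scaled per plate between control wells, above about 37%, limit read from the data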;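 note: 0% = DMSO with enzyme and substrate and 100% = substrate only without enzyme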
#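 material = STEP tyrosine phosphatase | reagent = fluorogenic phosphatase substrate OMFP at 25 µM final | doses = single compound dose of 20 µM, 1% DMSO final | schedule = 20 min reaction, room temperature, in the dark | measured by = fluorescence, 480/540 nm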
# Scp1 inh – inhibitors of human Scp-1 phosphatase; Q9GZU7; Recombinant Scp1, phosphopeptide, malachite green phosphate absorbance; inhibition, % at 20 µM; hit rate 0.88% among 340,000; AID 493091;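 active = inhibition above about 50% at 20 µM, limit read from the data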;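 note: plate controls were DMSO wells with enzyme for no effect and wells lacking enzyme for full effect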
# Target sequence (Q9GZU7 76-261 limits assumed): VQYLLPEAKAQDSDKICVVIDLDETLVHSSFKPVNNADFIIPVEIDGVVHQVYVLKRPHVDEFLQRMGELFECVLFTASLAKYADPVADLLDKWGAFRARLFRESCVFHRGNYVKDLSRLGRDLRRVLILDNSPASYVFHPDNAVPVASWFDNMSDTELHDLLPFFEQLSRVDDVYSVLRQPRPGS
#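 Test system: SCP-1 phosphatase catalytic domain, residues 76-261 | Compound dosing: One concentration, 20 µM, with 1.0% DMSO | Schedule: 45 min room-temperature reaction, 5 min colour, 30 min stabiliser | Detection: Absorbance at 630 nm | Read-out basis: % inhibition of SCP-1 phosphate liberation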
# DNMT1 block – inhibitors of human DNMT1. DNMT1 molecular beacon, Hinp1I cleavage, fluorescence. AID 588458. hit rate 0.83% among 360,000. inhibition (reported as % activation of signal), % at 10 µM; in the data active = inhibition above about 50%
# Rpn11 block – Rpn11 (human) deubiquitinase inhibition; O00487; human 26S proteasome, Ub4-pepOG fluorescence polarization; 20S core pre-blocked with epoxomicin; hit rate 0.59% among 360,000; inhibition, % at 20 µM;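 active = inhibition at 20 µM, scaled to each plate's controls, above about 33%, limit read from the data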
# Target sequence (O00487 whole entry, looked up): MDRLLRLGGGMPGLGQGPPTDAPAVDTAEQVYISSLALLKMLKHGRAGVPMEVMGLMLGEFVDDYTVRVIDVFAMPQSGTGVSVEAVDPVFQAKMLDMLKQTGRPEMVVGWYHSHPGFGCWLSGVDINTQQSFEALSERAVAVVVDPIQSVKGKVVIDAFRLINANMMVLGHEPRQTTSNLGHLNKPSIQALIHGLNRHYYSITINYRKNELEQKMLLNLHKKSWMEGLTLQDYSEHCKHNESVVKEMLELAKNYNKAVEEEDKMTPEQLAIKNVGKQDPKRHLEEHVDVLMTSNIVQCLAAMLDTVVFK
# Scp1 confirm – Scp-1 (human) inhibition, single-dose confirmed; recombinant SCP-1 catalytic domain, phosphate release, malachite green absorbance; AID 540281; hit rate 61% among 2,500; shares compounds with Scp1 inh; inhibition, % at 20 µM;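 note: plate controls were DMSO with enzyme for no effect and buffer wells lacking enzyme for full effect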
# MG interference – interferes with malachite green readout, flagging false Scp-1 hits. shares compounds with Scp1 inh. Colorimetric interference counterscreen, malachite green absorbance 630 nm. apparent inhibition (interference), % at 20 µM. 2,500 tested, under 10 active. AID 540313;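 note: compounds added after enzyme reaction finished so only phosphate colour detection is probed; plate controls were DMSO wells with completed Scp-1 reaction for no effect and substrate wells lacking enzyme for full effect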
# Scp1 DSF – validation of human Scp-1 inhibitors by thermal shift binding | hit rate 25% among 1,500 | AID 540329 | Recombinant SCP1, Sypro Orange thermal shift Tm | shares compounds with Scp1 inh | thermal shift relative to vanadate control, % at 40 µM;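 active = substances whose mean melting-temperature shift, as a percentage of the reference inhibitor's shift, reaches about 5.3%, limit read from the data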;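 note: 0% = Tm of DMSO wells and 100% = Tm with sodium orthovanadate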
# DNMT1 interf DR – shows spectral interference in the DNMT1 beacon assay; shares compounds with DNMT1 block; molecular beacon fluorescence, spectral interference counter-screen; IC50, µM; 200 tested, under 10 active; AID 602382; call rule not given here
# DNMT1 confirm – confirmation of human DNMT1 inhibitors. shares compounds with DNMT1 block. DNMT1 molecular beacon HinP1I cleavage, fluorescence. inhibition, % at 10 µM. hit rate 8% among 2,300. AID 602385;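 active = average inhibition of at least 30% in the single-concentration confirmation test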
# Beacon interf – beacon fluorescence artifact counter-screen. shares compounds with DNMT1 block. activation (fluorescence interference), % at 10 µM. DNMT1 molecular beacon spectral interference counterscreen, fluorescence 485/520. AID 602387. hit rate 1% among 2,300;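 active = activation of at least 30% at 10 µM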;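 note: DNMT1 catalytic domain with a HinP1I cleavage step and a FAM/dabcyl DNA beacon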
# * = called active by the depositor; . = not tested or not shown. Sampled rows, rich in hits. Any-hit rate of the full collection: about 2%.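 Rule for the calls, unless noted: active = inhibition of at least 30% at 20 µM; inactive = the rest.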
SMILES,LMPTP inh,STEP inh,Scp1 inh,DNMT1 block,Rpn11 block,Scp1 confirm,MG interference,Scp1 DSF,DNMT1 confirm,Beacon interf,others
Cc1cc(C(=O)NCc2ccc(C(=O)O)o2)c(C)o1,0,4,56*,78*,-6,52*,-10,-13,8,2,
O=C(CN1CCCCC1)NCCNc1ccc(C(F)(F)F)cc1[N+](=O)[O-],-1,2,-7,1,-1,.,.,.,.,.,
CC1=CCC(C(=O)O)C(C(=O)NC2CCCCC2)C1 (stereo unspecified),1,22,100*,79*,2,75*,-7,-23,0,2,
CCOC(=O)[C@]12CCCC=C1N(Cc1ccc(Cl)cc1Cl)C(=O)[C@H](CC(=O)NCC13CC4CC(CC(C4)C1)C3)C2,1,.,.,.,.,.,.,.,.,.,
COCCN(C(=O)COC(=O)CCC1CCCCC1)c1c(N)n(Cc2ccccc2)c(=O)[nH]c1=O,-2,2,.,4,9,.,.,.,.,.,
N=C1S/C(=C\c2ccccc2F)C(=O)N1c1ccc(F)cc1,38,18,87*,60*,10,-6,-9,.,3,-1,
CCCCn1nnnc1C(c1ccccc1)N1CCN(c2ccc(C)cc2)CC1 (stereo unspecified),2,.,.,.,.,.,.,.,.,.,
COc1ccc(-c2noc(N3CCC(C(=O)NC(C)c4ccccc4)CC3)n2)cc1 (stereo unspecified),0,3,-9,-4,2,.,.,.,.,.,
O=C(Cc1cccs1)Nc1nnc(Cc2ccccc2)s1,42,12,82*,99*,29,76*,-8,4,8,2,
COCCCNC(=O)/C(C#N)=C/c1ccc(OCC(=O)O)c(OC)c1,15,34,57*,89*,-15,60*,-9,7.5*,17,0,
CC(C)c1ccc(NC(=O)Cn2c(=O)oc3cccnc32)cc1,-1,-3,-4,1,6,.,.,.,.,.,
Cc1cc2oc(C(=O)NCCc3ccc(S(N)(=O)=O)cc3)c(C)c2cc1C,50*,8,85*,79*,22,71*,-16,-11,3,2,
O=C(Cn1c(=O)oc2ccccc21)Nc1nc(-c2ccc(Br)cc2)cs1,0,1,0,44,2,.,.,.,-1,0,
CCOc1ccccc1C(O)C1=CC(=O)c2ccccc2C1=O (stereo unspecified),27,2,75*,96*,-16,54*,-19,14*,11,-3,
CCOc1ccc(N=C2NC(=O)S/C2=C\c2ccc(OC)cc2)cc1,44,16,61*,64*,.,78*,-3,3,3,4,
CC(C(=O)N(C)C1CCS(=O)(=O)C1)N1C(=O)/C(=C/c2ccc(F)cc2)SC1=S (stereo unspecified),0,8,-2,0,-1,.,.,.,.,.,
CCOC(=O)c1cc(C(=O)c2cc(Cl)ccc2O)coc1=N,1,-1,-8,-7,24,.,.,.,.,.,
O=C(CN1CCN(C(=O)C2CCN(C(=O)/C=C/c3ccccc3)CC2)CC1)Nc1ccc(F)cc1,0,4,-2,3,-3,.,.,.,.,.,
O=C(O)C(O)Cc1c[nH]c2ccccc12 (stereo unspecified),-1,2,10,0,-3,.,.,.,.,.,
CCOC(=O)c1cnc2nc(COc3ccccc3)[nH]n2c1=O,-1,-2,-5,-1,6,.,.,.,.,.,
O=C1NN(c2ccccc2)C(=O)/C1=C/c1ccc(-c2ccc(Cl)c(C(=O)O)c2)o1,9,18,70*,85*,-1,62*,-8,14*,12,0,
COc1ccc(CN(C)C[C@H]2OCCCC[C@H](C)Oc3ccc(NC(=O)CCC(F)(F)F)cc3C(=O)N([C@@H](C)CO)C[C@@H]2C)cc1,2,1,.,5,-6,.,.,.,.,.,
O=C1c2cccc3c([N+](=O)[O-])ccc(c23)C(=O)N1c1ccccn1,0,-2,0,32,-35,.,.,.,.,.,
O=C(Nc1cccc(-c2nc3ncccc3o2)c1)c1ccc2c(c1)OCO2,-1,1,-5,4,-9,.,.,.,.,.,
Cc1cccc(N2NC(=O)/C(=C/c3ccc(-c4ccc(Cl)c(C(=O)O)c4)o3)C2=O)c1,26,21,71*,84*,11,56*,-23,12*,12,0,
SMILES,LMPTP inh,STEP inh,Scp1 inh,DNMT1 block,Rpn11 block,Scp1 confirm,MG interference,Scp1 DSF,DNMT1 confirm,Beacon interf,others
COc1ccccc1NC(=O)COC(=O)c1cc2c(s1)CCC2,27,40,66*,94*,-15,73*,-4,0,2,14,
COc1ccc(C(=O)COC(=O)c2nc3nccc(C)n3n2)cc1F,0,-1,-8,-1,8,.,.,.,.,.,
Nc1c(C(=O)OCC2CCCO2)c2nc3ccccc3nc2n1-c1ccc2c(c1)OCCO2 (stereo unspecified),.,.,1,.,.,.,.,.,.,.,
COc1cc(CCc2ccccc2)c(C(=O)O)c(O)c1CC=C(C)C,1,-4,-7,-11,4,.,.,.,.,.,
Cc1cc2c(c(=O)n1CCN(C)C)C(c1ccc(Cl)cc1)C(C#N)=C(N)O2 (stereo unspecified),0,-1,-6,-4,-7,.,.,.,.,.,
O=C(COC(=O)c1cccs1)NCc1ccco1,4,3,97*,73*,-4,64*,-17,5,3,7,
O=C1C(Cl)=C(N2CCC(C(=O)O)CC2)C(=O)c2ccccc21,1,10,-14,18,-6,.,.,.,.,.,
COc1cc(NC(=O)C2(C)CCCN2C)cc(OC)c1OC (stereo unspecified),-2,-3,.,5,1,.,.,.,.,.,
COc1ccc(NC(=O)c2c3c(nc4ccccc24)CCC3)cc1S(=O)(=O)N1CCOCC1,2,8,81*,86*,-17,59*,-14,11*,8,3,
CCOC(=O)C1=C(COC(=O)/C=C/c2ccco2)NC(=O)NC1C (stereo unspecified),7,31,66*,72*,-16,55*,-6,-7,7,-3,
